The source made the active and inactive calls.
Legend:
Rattus norvegicus [1] = species: Rattus norvegicus; assay: Displacement of [3H]BTX-B from VGSC site 2 in rat forebrain membranes at 40 uM incubated at 37 degC for 60 mins; assay type: cell membranes; conditions: Brain, Membrane
Rattus norvegicus [2] = assay: Anticonvulsant effect in Sprague-Dawley rat epileptic model assessed as increase in seizure thresholds at 50 mg/kg, po dosed before seizure induction by subcutaneous metrazol seizure threshold test; assay type: functional, organism-based; set-up: dose 50 mg/kg
Procedure, shortened: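 Rats pretreated orally with 50 mg/kg of test compound, then seizures induced by subcutaneous Metrazol (scMET) injection; testing done through the NINDS anticonvulsant screening program.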

Rattus norvegicus [3] = assay: Anticonvulsant effect in Sprague-Dawley rat epileptic model assessed as increase in seizure thresholds at 50 mg/kg, po dosed before seizure induction by maximal electroshock test; assay type: functional, organism-based; set-up: dose 50 mg/kg
Rattus norvegicus [4] = assay: Antinociceptive effect in Sprague-Dawley rat model of sciatic nerve constriction-induced neuropathic pain model assessed as reduction in threshold to von Frey filaments applied to affected hind paw at 100 mg/kg, sc measured 2 hrs post dose; assay type: functional, organism-based; set-up: dose 100 mg/kg
Procedure, shortened: (§1)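 Adult female Sprague-Dawley rats (150 g at start) with unilateral sciatic nerve ligation; only animals with significant allodynia were used. Drug dissolved in DMSO and diluted in PEG400 to a 200 mg/ml stock, then diluted in PEG400/PBS and given subcutaneously. Von Frey withdrawal threshold measured by the up-and-down method 2 h post-dose. n = 5 per group, vehicle controls; one-way ANOVA with Tukey post hoc tests.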

Rattus norvegicus [5] = assay: Antinociceptive effect in Sprague-Dawley rat model of sciatic nerve constriction-induced neuropathic pain model assessed as reduction in threshold to von Frey filaments applied to affected hind paw at 50 mg/kg, sc measured 2 hrs post dose; assay type: functional, organism-based; set-up: dose 50 mg/kg; procedure, shortened: as §1
[6] = Drug localization in Sprague-Dawley rat dorsal root ganglions at 100 uM using dansylated compound by two photon confocal microscopy; assay type: ADME, tissue-based, Dorsal root ganglion
[7] = target: Sodium channel protein type 2 subunit alpha (Homo sapiens) (UniProt Q99250); assay: Inhibition of human NaV1.2 expressed in HEK293 cells at 10 uM using sodium currents elicited through depolarizing step from holding potential of -100 mV to +10 mV for 25 ms at 15 s intervals by whole cell patch clamp method; assay type: cell-based
Procedure, shortened: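 HEK293 cells stably expressing hNav1.2 were studied by whole-cell patch clamp at 20–22 °C with at least 75% series resistance compensation. Compound came from a 100 mM DMSO stock diluted in perfusion solution (final DMSO at most 0.1%). It was applied after a 3 min control period until current reached steady state. Result expressed as mean percent block ± SEM.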

Rattus norvegicus [8] = assay: Antinociceptive effect in Sprague-Dawley rat model of sciatic nerve constriction-induced neuropathic pain model assessed as […] to von Frey filaments applied to affected hind paw at 30 mg/kg, sc measured 2 hrs post dose; assay type: functional, organism-based; set-up: dose 30 mg/kg

Sequence of Sodium channel protein type 2 subunit alpha (Homo sapiens) (Q99250 whole entry, looked up, the tested form may be a part): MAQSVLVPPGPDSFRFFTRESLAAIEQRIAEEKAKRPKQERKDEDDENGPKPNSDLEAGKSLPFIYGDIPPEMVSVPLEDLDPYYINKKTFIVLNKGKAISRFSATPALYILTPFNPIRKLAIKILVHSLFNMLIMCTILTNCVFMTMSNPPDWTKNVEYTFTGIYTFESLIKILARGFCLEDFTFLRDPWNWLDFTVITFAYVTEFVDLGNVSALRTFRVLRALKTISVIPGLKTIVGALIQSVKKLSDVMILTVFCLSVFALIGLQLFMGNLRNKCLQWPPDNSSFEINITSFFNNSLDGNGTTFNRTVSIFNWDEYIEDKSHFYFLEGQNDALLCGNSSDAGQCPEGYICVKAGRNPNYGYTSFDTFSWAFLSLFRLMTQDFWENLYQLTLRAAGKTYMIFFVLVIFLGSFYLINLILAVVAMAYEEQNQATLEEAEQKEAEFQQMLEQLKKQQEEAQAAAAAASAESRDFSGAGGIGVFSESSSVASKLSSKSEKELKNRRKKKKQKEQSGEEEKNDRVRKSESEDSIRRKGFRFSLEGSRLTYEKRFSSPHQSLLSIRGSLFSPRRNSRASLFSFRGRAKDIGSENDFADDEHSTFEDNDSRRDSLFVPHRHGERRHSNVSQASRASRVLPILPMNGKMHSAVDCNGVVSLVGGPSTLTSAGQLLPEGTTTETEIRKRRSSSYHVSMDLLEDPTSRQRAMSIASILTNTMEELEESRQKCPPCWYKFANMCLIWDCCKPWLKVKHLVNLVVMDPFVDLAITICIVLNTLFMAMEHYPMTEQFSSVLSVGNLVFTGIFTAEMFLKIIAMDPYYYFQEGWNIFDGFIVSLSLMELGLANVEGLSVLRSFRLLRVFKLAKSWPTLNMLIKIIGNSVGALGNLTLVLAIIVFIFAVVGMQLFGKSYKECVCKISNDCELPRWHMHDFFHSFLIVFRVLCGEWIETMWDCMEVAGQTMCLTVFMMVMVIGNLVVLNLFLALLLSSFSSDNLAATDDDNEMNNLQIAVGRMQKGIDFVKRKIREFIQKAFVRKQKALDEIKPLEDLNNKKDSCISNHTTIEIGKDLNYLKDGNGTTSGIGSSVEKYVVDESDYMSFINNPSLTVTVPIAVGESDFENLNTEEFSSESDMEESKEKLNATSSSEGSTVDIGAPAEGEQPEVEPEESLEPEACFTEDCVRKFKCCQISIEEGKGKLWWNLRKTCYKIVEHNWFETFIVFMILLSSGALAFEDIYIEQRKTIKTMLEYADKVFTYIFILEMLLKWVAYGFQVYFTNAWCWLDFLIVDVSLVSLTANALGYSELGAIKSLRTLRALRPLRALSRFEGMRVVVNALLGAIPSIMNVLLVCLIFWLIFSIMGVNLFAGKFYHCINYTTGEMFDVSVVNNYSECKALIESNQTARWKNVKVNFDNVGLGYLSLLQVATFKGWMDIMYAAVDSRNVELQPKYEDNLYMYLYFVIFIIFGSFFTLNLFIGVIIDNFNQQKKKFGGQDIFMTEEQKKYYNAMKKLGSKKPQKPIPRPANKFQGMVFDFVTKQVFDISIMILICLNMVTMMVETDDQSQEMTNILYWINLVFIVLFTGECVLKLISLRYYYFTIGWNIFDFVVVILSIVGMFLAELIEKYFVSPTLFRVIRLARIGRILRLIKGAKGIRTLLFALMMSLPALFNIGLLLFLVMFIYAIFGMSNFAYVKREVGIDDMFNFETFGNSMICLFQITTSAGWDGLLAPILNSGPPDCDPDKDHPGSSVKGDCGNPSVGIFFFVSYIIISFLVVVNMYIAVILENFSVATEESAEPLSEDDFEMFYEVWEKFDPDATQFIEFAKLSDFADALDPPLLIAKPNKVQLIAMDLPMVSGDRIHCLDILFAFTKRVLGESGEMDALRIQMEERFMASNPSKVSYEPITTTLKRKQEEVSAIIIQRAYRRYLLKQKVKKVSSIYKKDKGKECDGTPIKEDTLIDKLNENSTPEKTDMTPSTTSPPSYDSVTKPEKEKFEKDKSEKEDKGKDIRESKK

SMILES | inhibition (Rattus norvegicus [1]) [%] | other results
C#CC(O)(CCCCCCC)c1cccc(Cl)c1 (centres undefined) | 78 | –
CCCCCCCC(O)(C(N)=O)c1cccc(Cl)c1 (centres undefined) | 48 | –
CC(C)=CCCC(C)CCC(O)(C(N)=O)c1cccc(Cl)c1 (centres undefined) | 40 | –
CCCCCCCC1(c2cccc(Cl)c2)NC(=O)N(Cc2ccccc2)C1=O (centres undefined) | 72 | –
O=C1NC(=O)C(CCCCCC2CC2)(c2cccc(Cl)c2)N1 (centres undefined) | 87 | –
CCCCCCCC(O)(c1cccc(Cl)c1)c1ccccn1 (centres undefined) | 28 | –
CCCCCCCC1(c2cccc(Cl)c2)C(=O)N=C(SC)N1C (centres undefined) | 18 | –
C#C/C(=C\CCCCCC)c1cccc(Cl)c1 | 32 | –
C=CCCCCCC1(c2cccc(Cl)c2)NC(=O)N(CC=C)C1=O (centres undefined) | 72 | –
CCCCCCCC1(c2cccc(Cl)c2)NC(=O)N(CC2CC2)C1=O (centres undefined) | 78 | –
CCCCCCCC(O)(c1cc(F)cc(F)c1)c1cccc(Cl)c1 (centres undefined) | 35 | –
CCCCCCCC1(c2cccc(Cl)c2)NC(=O)N(Cc2cccc(F)c2)C1=O (centres undefined) | 71 | –
O=C1NC(=O)C(CCCCCC2CO2)(c2cccc(Cl)c2)N1 (centres undefined) | 28 | –
CCCCCCCC(O)(c1cccc(Cl)c1)c1cc(F)cc(OC)c1 (centres undefined) | 56 | –
C=CCN1C(=O)NC(CCCCCCC)(c2cccc(Cl)c2)C1=O (centres undefined) | 83 | –
CCCCCCCC(O)(c1cccc(Cl)c1)c1cc(C(F)(F)F)cc(C(F)(F)F)c1 (centres undefined) | 8 | –
C=CCCCCCC(O)(C(N)=O)c1cccc(Cl)c1 (centres undefined) | 86 | –

SMILES | inhibition (Rattus norvegicus [1]) [%] | other results
CCCCCCCC(O)(c1cccc(Cl)c1)c1ccc(C)cn1 (centres undefined) | 41 | –
CCCCCCCC1(c2cccc(Cl)c2)OC(C)(C)OC1=O (centres undefined) | 27 | –
CCCCCCCC(O)(c1cccc(Cl)c1)c1cccc(OC)c1 (centres undefined) | 51 | –
C=CCCCCCC1(c2cccc(Cl)c2)NC(=O)NC1=O (centres undefined) | 79 | –
O=C1NC(=O)C(c2ccccc2)(c2ccccc2)N1 [PHENYTOIN] | 28 | Activity (Rattus norvegicus [2]): Active; Activity (Rattus norvegicus [3]): Active
CC(C)=CCC/C(C)=C/CC(O)(C(N)=O)c1cccc(Cl)c1 (centres undefined) | 84 | –
CCCCCCCC1(c2cccc(Cl)c2)NC(=O)N(CCc2ccccc2)C1=O (centres undefined) | 17 | –
CN(C)c1cccc2c(S(=O)(=O)NCCCCCC3(c4cccc(Cl)c4)NC(=O)NC3=O)cccc12 (centres undefined) | 86 | Activity (Rattus norvegicus [4]): Active; Activity (Rattus norvegicus [2]): inactive; Activity (Rattus norvegicus [3]): inactive; Activity (Rattus norvegicus [5]): Active; Drug uptake [6]: Active; inhibition [7]: 59%
O=C1NC(=O)C(CCCOCc2ccccc2)(c2cccc(Cl)c2)N1 (centres undefined) | 71 | –
NCC1(CC(=O)O)CCCCC1 | – | Activity (Rattus norvegicus [8]): Active
NC(=O)C(O)(CCCCOCc1ccccc1)c1cccc(Cl)c1 (centres undefined) | 52 | –
CCCCCCCC1(c2cccc(Cl)c2)NC(=O)NC1=O (centres undefined) | 70 | Activity (Rattus norvegicus [4]): Active; Activity (Rattus norvegicus [5]): Active; inhibition [7]: 31%
CCCCCCCC1(c2cccc(Cl)c2)NC(SC)=NC1=O (centres undefined) | 51 | –
CCCCCCCC(O)(c1cccc(Cl)c1)c1ccc(F)c(F)c1 (centres undefined) | 42 | –
C#CCN1C(=O)NC(CCCCCCC)(c2cccc(Cl)c2)C1=O (centres undefined) | 57 | –
CCCCCCCC1(c2cccc(Cl)c2)NC(=S)NC1=O (centres undefined) | 67 | –
